# According to ChEMBL document CHEMBL2093137, “WHO-TDR NTD Screening”:
# Experiments:
# [1] = tested on: Trypanosoma brucei brucei; experiment: WHO-TDR: Human African Trypanosomiasis (HAT); format: functional, organism-based; conditions: Squib-427
# Method in brief: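 Following previously published standard procedures, with reference drugs as positive controls, a whole-organism assay was run against bloodstream-form Trypanosoma brucei, Squib 427 strain. The compounds, 10,000 in all, came from a diverse Life Chemicals library filtered for drug-likeness and reactive groups. Reported values are IC50 for antiparasitic potency.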
# Onchocerca ochengi [2] = experiment: (§1) WHO-TDR: Onchocerciasis; format: functional; set-up: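 at 12.5 µM on microfilariae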
# Method in brief: (§2)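 Onchocerca ochengi or Onchocerca lienalis, animal pathogens used as surrogates for the human parasite, were screened as whole microfilariae against a 10,000-compound diverse library from Life Chemicals. The reported measures of activity are percent inhibition and IC50.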
# Onchocerca ochengi [3] = experiment: as §1; format: functional; set-up: concentration or dose not given beside the values; method in brief: as §2; remark: listed apart in the source
# Plasmodium falciparum K1 = experiment: WHO-TDR: Malaria; format: functional, organism-based, Homo sapiens; conditions: Erythrocyte
# Method in brief: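 Life Chemicals supplied the diverse library of 10,000 compounds, which had been filtered for drug-likeness and reactive groups. Each was screened against the K1 strain of Plasmodium falciparum at its intra-erythrocytic stage in human red blood cells, using previously published standard procedures and a reference drug as positive control. The table reports IC50 for antiplasmodial potency.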
# [4] = WHO-TDR: Cytotoxicity; format: toxicity, cell-based; conditions: human, MRC5 cells
# Trypanosoma cruzi = experiment: WHO-TDR: Chagas disease; format: functional, organism-based, Homo sapiens; conditions: MRC5
# Method in brief: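 Following previously published standard procedures, with a reference drug as positive control, a whole-organism assay was run on Trypanosoma cruzi Tulahuen CL2 beta-galactosidase strain amastigotes inside MRC-5SV2 human lung fibroblast host cells. The 10,000 compounds tested formed a diverse Life Chemicals library filtered for drug-likeness and reactive groups. Results are expressed as IC50 for antiparasitic potency.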
# Schistosoma mansoni = experiment: WHO-TDR: Schistosomiasis; format: functional; set-up: concentration or dose not given beside the values
# Method in brief: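 Larval and/or adult Schistosoma mansoni (Puerto Rican strain) were tested whole against 10,000 diverse compounds from Life Chemicals. The procedure was a previously published standard one, using a reference drug as positive control. Results are expressed as percent inhibition and IC50.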
# Leishmania infantum = experiment: WHO-TDR: Leishmaniasis; format: functional, organism-based, Mus musculus; conditions: Macrophage
# Method in brief: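 IC50 values describe antiparasitic potency in this whole-organism screen. Leishmania infantum MHOM/MA(BE)/67 amastigotes were tested inside murine peritoneal macrophages against a 10,000-compound diverse Life Chemicals library. A reference drug served as positive control.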
SMILES,IC50 [1] [µg/mL],IC50 (Plasmodium falciparum K1) [µg/mL],IC50 (Leishmania infantum) [µg/mL],% Inhibition (Onchocerca ochengi [2]) [%],% Inhibition (Onchocerca ochengi [3]) [%],IC50 [4] [µg/mL],IC50 (Trypanosoma cruzi) [µg/mL],% Inhibition (Schistosoma mansoni) [%]
COc1cc(CSc2nc(CC(=O)NCc3ccco3)cs2)cc(OC)c1,> 1.21,> 12.1,> 12.1,0,100,7.55,2.99,0
COc1ccc(CCNC(=O)Cc2csc(SCc3ccc(C)cc3)n2)cc1OC,> 13.3,> 13.3,> 13.3,0,100,> 13.3,4.01,0
CSc1nc(NC(C)C)c2cnn(CCNC(=O)C34CC5CC(CC(C5)C3)C4)c2n1,4.07,> 12.9,> 12.9,0,100,> 12.9,4.17,0
O=C(NCCn1nc(-c2ccco2)ccc1=O)C1c2ccccc2Oc2ccccc21,> 12.4,> 12.4,1.84,0,0,> 12.4,> 12.4,0
Cc1ccc(NC(=O)CN2CCC(C(=O)NCCc3c[nH]c4ccccc34)CC2)c(C)c1,> 13,> 13,> 13,0,100,> 13,4.92,0
COc1ccccc1N1CCN(c2nc(Nc3ccc(C)cc3)c3nccnc3n2)CC1,4.1,2.66,4.15,0,100,4.5,3.44,25
CCC(CO)Nc1nc(Nc2ccc(C)c(C)c2)c2nccnc2n1 (stereo not drawn),3.66,> 10.2,> 10.2,0,100,> 10.2,> 10.2,0
COc1ccc(N2CCN(C(=O)c3csc(NC(=O)c4ccccc4)n3)CC2)cc1,> 12.7,> 12.7,6.56,0,100,> 12.7,> 12.7,0
NC(=O)c1csc(NC(=O)C2(c3ccc(Cl)cc3)CCCC2)n1,3.72,> 10.5,> 10.5,0,100,> 10.5,> 10.5,0
O=C(NC1CCCC1)c1csc(NC(=O)c2cccs2)n1,> 9.64,> 9.64,> 9.64,0,100,> 9.64,> 9.64,0
Cc1c(S(=O)(=O)CCNC(=O)NC2CCCCC2)c2ccccc2n1Cc1ccc(F)cc1,> 14.1,> 14.1,> 14.1,0,100,> 14.1,> 14.1,0
CCCOc1nn(CCC)cc1C(=O)N1CCN(c2ccccc2Cl)CC1,3.89,> 11.7,> 11.7,0,100,> 11.7,3.06,0
O=C(NCc1cccs1)c1cn(Cc2ccccc2)nc1OCc1ccccc1,4.85,6.04,> 12.1,0,100,2.72,2.09,0

# The next lines start with results.
IC50 [1] [µg/mL],IC50 (Plasmodium falciparum K1) [µg/mL],IC50 (Leishmania infantum) [µg/mL],SMILES,% Inhibition (Onchocerca ochengi [2]) [%],% Inhibition (Onchocerca ochengi [3]) [%],IC50 [4] [µg/mL],IC50 (Trypanosoma cruzi) [µg/mL],% Inhibition (Schistosoma mansoni) [%]
> 14.7,> 14.7,> 14.7,O=C(CSc1nc(CC(=O)N2CCN(c3ccccc3F)CC2)cs1)Nc1ccc(F)cc1,0,100,> 14.7,> 14.7,0
> 13.2,> 13.2,> 13.2,CC1Cc2ccccc2N1C(=O)Cc1csc(SCC(=O)Nc2ccc(F)cc2)n1 (stereo not drawn),0,100,> 13.2,4.42,0
3.86,> 12.2,> 12.2,O=C(Cc1csc(SCc2ccc(Cl)cc2)n1)NCCC1=CCCCC1,0,100,> 12.2,3.58,0
4.13,> 13,> 13,CSc1nc(NC(C)C)c2cnn(CCNC(=O)COc3ccc(Cl)cc3)c2n1,0,100,> 13,4.18,0
> 13.4,> 13.4,0.695,O=C(CN1CCC(C(=O)Nc2ccc(Oc3ccccc3)cc2)CC1)Nc1ccc(F)cc1,0,0,> 13.4,> 13.4,0
> 12.8,> 12.8,> 12.8,Cc1[nH]c2ccccc2c1S(=O)(=O)CCNC(=O)Nc1ccc(C(F)(F)F)cc1,0,100,> 12.8,> 12.8,0
> 12.5,> 12.5,> 12.5,CCOc1ccc(N2CC(CNS(=O)(=O)c3c(C)cc(C)cc3C)CC2=O)cc1 (stereo not drawn),0,100,> 12.5,> 12.5,0
> 13.3,> 13.3,> 13.3,CCOc1ccc(N2CC(CNS(=O)(=O)c3cccc(C(F)(F)F)c3)CC2=O)cc1 (stereo not drawn),0,100,> 13.3,> 13.3,0
> 11.5,> 11.5,> 11.5,O=C1CC(CNS(=O)(=O)c2ccccc2F)CN1c1ccc(Cl)cc1 (stereo not drawn),0,100,> 11.5,> 11.5,0
4.25,> 13,> 13,O=C1CC(CNS(=O)(=O)c2ccccc2C(F)(F)F)CN1c1ccc(Cl)cc1 (stereo not drawn),0,100,> 13,4.11,0
> 10.5,> 10.5,> 10.5,O=C(NCC1CC(=O)N(c2ccc(Cl)cc2)C1)NC1CCCCC1 (stereo not drawn),100,0,> 10.5,> 10.5,0
> 10.9,> 10.9,> 10.9,O=C(NCC1CC(=O)N(c2ccc(Cl)cc2)C1)Nc1ccccc1F (stereo not drawn),0,100,> 10.9,> 10.9,0
> 12.1,> 12.1,> 12.1,COc1ccc(CCNC(=O)NCC2CC(=O)N(c3ccc(Cl)cc3)C2)cc1 (stereo not drawn),75,100,> 12.1,6.28,0
0.416,> 11.5,> 11.5,Cc1ccc(C)c(C(=O)Nc2ccc3c(c2)CCC(=O)N3Cc2ccccc2)c1,0,75,> 11.5,> 11.5,0
3.89,7.34,> 12,CC(C)CCN1C(=O)CCc2cc(NC(=O)COc3ccc(Cl)cc3)ccc21,0,100,> 12,3.45,0
3.5,> 12.5,> 12.5,CC(C)CCN1C(=O)CCc2cc(NC(=O)c3cccc(Br)c3)ccc21,0,100,> 12.5,3.35,0
3.56,> 10.9,> 10.9,CCCN1C(=O)CCc2cc(NS(=O)(=O)c3ccc(F)cc3)ccc21,0,100,> 10.9,10.9,0
10.2,> 13.1,> 13.1,COc1ccc(Cl)cc1S(=O)(=O)Nc1ccc2c(c1)CCC(=O)N2CCC(C)C,0,100,> 13.1,> 13.1,0
